Values belong to the compound of their own block, whether it stands above or below them.
What was measured:
[1] = target: T1, Adenosine receptor A1 (Rattus norvegicus) (UniProt P25099); assay: Percentage inhibition of [125I]APNEA binding to adenosine A1 receptor from rat brain after 45 min incubation at 1 nM
T1 sequence (whole entry): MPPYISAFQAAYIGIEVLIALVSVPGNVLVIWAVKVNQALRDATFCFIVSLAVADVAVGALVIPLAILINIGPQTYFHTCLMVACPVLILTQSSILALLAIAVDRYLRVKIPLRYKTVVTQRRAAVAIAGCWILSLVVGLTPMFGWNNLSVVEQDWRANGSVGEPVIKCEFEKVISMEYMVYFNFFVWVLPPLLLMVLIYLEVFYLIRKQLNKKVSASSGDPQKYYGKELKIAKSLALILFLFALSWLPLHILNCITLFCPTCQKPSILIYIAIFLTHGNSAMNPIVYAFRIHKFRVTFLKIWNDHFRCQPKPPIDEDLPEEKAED
Outline: (§1)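 Rat cerebral cortex membranes pretreated with adenosine deaminase (0.5 unit/mL, 20 min, 37 °C). Incubated with ligand at the stated concentration for 45 min at 37 °C, then washed three times in Tris/MgCl2/EDTA buffer pH 8.26 with 0.02% Chaps. Then 10⁻⁴ M IBMX for 18 h at 25 °C, washed twice and deaminase-treated again. Untreated membranes went through every step as controls.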

[2] = target: T1, Adenosine receptor A1 (Rattus norvegicus); assay: Percentage inhibition of [125I]APNEA binding to Adenosine A1 receptor from rat brain after 45 min incubation at 10 nM; outline: as §1
[3] = target: T2, Adenosine receptors; A1 & A2 (Rattus norvegicus) (UniProt P29276+P25099+P30543); assay: Relative affinities for Adenosine A2 and Adenosine A1 receptors; type: protein assay
[4] = target: T1, Adenosine receptor A1 (Rattus norvegicus); assay: Percentage inhibition of [125I]APNEA binding to adenosine A1 receptor from rat brain after 45 min incubation at 10 nM; outline: as §1
[5] = target: T3, Adenosine A2 receptor (Rattus norvegicus, UniProt P29276+P30543); assay: Inhibition of [3H]N-ethyladenosine-5'-uronamide binding to Adenosine A2 receptor of rat striatal membrane
[6] = target: T4, Adenosine receptor A1 (Bos taurus, UniProt P28190); assay: Affinity for Adenosine A1 receptor using [125I]APNEA in calf brain.
T4 sequence (P28190 whole entry): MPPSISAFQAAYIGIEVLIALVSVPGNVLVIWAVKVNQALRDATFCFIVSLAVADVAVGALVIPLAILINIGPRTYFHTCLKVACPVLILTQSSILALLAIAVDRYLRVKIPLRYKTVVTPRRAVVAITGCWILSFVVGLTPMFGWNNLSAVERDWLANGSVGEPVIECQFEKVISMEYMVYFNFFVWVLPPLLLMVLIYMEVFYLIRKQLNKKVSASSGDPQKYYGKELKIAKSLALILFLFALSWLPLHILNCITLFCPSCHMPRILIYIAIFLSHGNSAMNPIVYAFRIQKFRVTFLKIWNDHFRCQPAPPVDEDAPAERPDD
Outline: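 Bovine cerebral cortex membranes were pretreated with adenosine deaminase (0.5 unit/mL, 20 min, 37 °C). Membranes (40 µg) were incubated with 125I-APNEA and competitor for 1 h at 37 °C. Separation was by dilution in cold Tris-HCl/MgCl2/EDTA buffer, pH 8.26, with 0.02% Chaps, then glass-filter filtration and gamma counting. Nonspecific binding was defined with 10⁻⁵ M (R)-PIA.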

[7] = target: T5, Adenosine receptor A1 (Rattus norvegicus, UniProt P25099); assay: Affinity for A1 adenosine receptor using [3H]-N6 -(phenylisopropyl)-adenosine (R)-[3H]-PIA in rat brain; type: tissue-based
T5 sequence (P25099 whole entry): T1 sequence (whole entry)
Outline: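 Rat cerebral cortex membranes pretreated with adenosine deaminase (0.5 unit/mL, 20 min, 37 °C). Competition against 1 nM (R)-[3H]PIA over a range of ligand concentrations, in triplicate, in at least three experiments. […] For irreversible ligands the value is an apparent Ki.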

[8] = target: T1, Adenosine receptor A1 (Rattus norvegicus); assay: Percentage inhibition of [125I]APNEA binding to adenosine A1 receptor from rat brain after 45 min incubation at 500 nM
Outline: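 Adenosine deaminase-treated rat cerebral cortex membranes were exposed to the ligand for 45 min at 37 °C. They were washed three times, held in buffer with 10⁻⁴ M IBMX for 18 h at 25 °C, washed and re-treated with deaminase. Residual sites were measured by 125I-APNEA saturation (0.1–2.5 nM) against untreated membranes carried through the same procedure.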

[9] = target: T5, Adenosine receptor A1; assay: Affinity for adenosine A1 receptor using [3H]-N6 -(phenylisopropyl)-adenosine (R)-[3H]-PIA in rat brain.; type: tissue-based
Outline: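 Rat cerebral cortex membranes were incubated with 1 nM (R)-[3H]PIA and a range of competitor concentrations. Each point was run in triplicate, in at least three separate experiments.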

[10] = target: T3, Adenosine A2 receptor; assay: Inhibitory affinity for adenosine A2 receptor using [3H]N-ethyladenosine-5'-uronamide; type: protein assay
[11] = target: T2, Adenosine receptors; A1 & A2 (Rattus norvegicus); assay: Selectivity ratio between Ki for adenosine A2 and A1 receptors; type: protein assay

SMILES: O=C(Cc1ccc(NC(=O)Cc2ccc(Nc3ncnc4c3ncn4C3O[C@H](CO)[C@@H](O)[C@H]3O)cc2)cc1)NCC/N=C(\S)Nc1cccc(N=C=S)c1 (stereo partly specified)
inhibition [1]: 62%
inhibition [2]: > 90%
Ratio [3]: 203
inhibition [4]: > 90%
Ki [5]: 176 nM

Ki [6]: 3.17 nM
Ki [7]: 266 nM
inhibition [8]: 0%
SMILES: CCCn1c(=O)c2nc(-c3ccc(OCC(=O)NCC=O)cc3)[nH]c2n(CCC)c1=O

Ki [9]: 51.1 nM
Ki [10]: 70 nM
Ratio [11]: 1.37
SMILES: O=C(Cc1ccc(NC(=O)Cc2ccc(Nc3ncnc4c3ncn4C3O[C@H](CO)[C@@H](O)[C@H]3O)cc2)cc1)NCC/N=C(\S)Nc1ccc(S(=O)(=O)[O-])cc1.[Na+] (stereo partly specified)
